# Measured values from ChEMBL document CHEMBL1155273, “Search for new pharmacophores for antimalarial activity. Part III: synthesis and bioevaluation of new 6-thioureido-4-anilinoquinazolines” (Eur J Med Chem, 2009).
# Active and inactive are the calls of the source. No cut-off for these calls is given here.
# Assays:
# Plasmodium falciparum = test: Antimalarial activity against chloroquine-sensitive Plasmodium falciparum 3D7; format: functional, organism-based
# [1] = Selectivity index, ratio of CC50 for african green monkey (Cercopithecus aethiops) Vero cells to IC50 for chloroquine-sensitive Plasmodium falciparum 3D7; format: functional
# [2] = test system: Plasmodium yoelii nigeriensis; test: Antimalarial activity against multidrug-resistant Plasmodium yoelii nigeriensis infected Swiss mice (Mus musculus) assessed as survival at 100 mg/kg, perorally for 4 days measured on day 7; format: functional, organism-based; design: dose 100 mg/kg
# Method in brief: (§1)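 Swiss mice infected on day 0 with P. yoelii nigeriensis MDR (N67, chloroquine-resistant) parasitized cells. Groups of five mice received the test compound orally as an aqueous suspension at 50 or 100 mg/kg from day 0 to 4; five controls received vehicle only. Parasitaemia was read from tail-vein thin blood smears on days 4, 7, 14, 21 and 28, or until death.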
# [3] = test system: Plasmodium yoelii nigeriensis; test: Antimalarial activity against multidrug-resistant Plasmodium yoelii nigeriensis infected Swiss mice (Mus musculus) assessed as suppression in parasitaemia at 100 mg/kg, perorally for 4 days measured on day 4; format: functional; conditions: 96 h, route oral; method in brief: as §1
# [4] = test system: Plasmodium yoelii nigeriensis; test: Antimalarial activity against multidrug-resistant Plasmodium yoelii nigeriensis infected Swiss mice (Mus musculus) assessed as suppression in parasitaemia at 100 mg/kg, perorally for 4 days measured on day 7; format: functional; conditions: route oral; method in brief: as §1
# [5] = test system: Plasmodium yoelii nigeriensis; test: Antimalarial activity against multidrug-resistant Plasmodium yoelii nigeriensis infected Swiss mice (Mus musculus) assessed as survival at 100 mg/kg, perorally for 4 days measured on day 28; format: functional; conditions: route oral; method in brief: as §1
SMILES,IC50 (Plasmodium falciparum) [µg/mL],MIC (Plasmodium falciparum) [µg/mL],Ratio CC50/IC50 [1],other results
COc1ccc(Nc2ncnc3ccc(NC(=S)Nc4cccc5ccccc45)cc23)cc1OC,0.207,2,133.8,
FC(F)(F)c1cccc(Nc2ncnc3ccc(NC(=S)Nc4ccc(Br)cc4)cc23)c1,0.0392,2,67.1,Activity [2]: inactive; inhibition in vivo at 100 mg/kg [3]: 9.78%
COc1cccc(Nc2ncnc3ccc(NC(=S)Nc4ccc(Cl)cc4)cc23)c1,,10,,
COc1ccc(Nc2ncnc3ccc(NC(=S)Nc4cccc(Cl)c4)cc23)cc1OC,,10,,
S=C(Nc1ccc(Br)cc1)Nc1ccc2ncnc(Nc3ccccc3)c2c1,,10,,
S=C(Nc1ccccc1)Nc1ccc2ncnc(Nc3cccc(Cl)c3)c2c1,,10,,
S=C(Nc1ccc2ncnc(Nc3cccc(Cl)c3)c2c1)Nc1cccc2ccccc12,,10,,
Fc1cccc(NC(=S)Nc2ccc3ncnc(Nc4ccccc4)c3c2)c1,0.792,2,70.3,
N#Cc1cccc(NC(=S)Nc2ccc3ncnc(Nc4cccc(Cl)c4)c3c2)c1,,> 10,,
COc1ccc(Nc2ncnc3ccc(NC(=S)Nc4ccc(Cl)cc4)cc23)cc1OC,,10,,
COc1ccc(Nc2ncnc3ccc(NC(=S)Nc4cccc(C#N)c4)cc23)cc1OC,,10,,
S=C(Nc1ccc(Cl)cc1)Nc1ccc2ncnc(Nc3ccccc3)c2c1,,2,,
COc1ccc(Nc2ncnc3ccc(NC(=S)Nc4cccc(Cl)c4)cc23)cc1,,> 10,,
N#Cc1cccc(NC(=S)Nc2ccc3ncnc(Nc4ccccc4)c3c2)c1,,> 10,,
COc1cccc(Nc2ncnc3ccc(NC(=S)Nc4ccc(Br)cc4)cc23)c1,0.106,1,187,inhibition in vivo at 100 mg/kg [4]: 99.9%; Activity [5]: 50%; inhibition in vivo at 100 mg/kg [3]: 100%
COc1ccc(Nc2ncnc3ccc(NC(=S)Nc4cccc5ccccc45)cc23)cc1,,10,,
Fc1cccc(NC(=S)Nc2ccc3ncnc(Nc4cccc(C(F)(F)F)c4)c3c2)c1,,10,,
S=C(Nc1ccccc1)Nc1ccc2ncnc(Nc3ccccc3)c2c1,,2,,
FC(F)(F)c1cccc(Nc2ncnc3ccc(NC(=S)Nc4cccc(Cl)c4)cc23)c1,,10,,
N#Cc1cccc(NC(=S)Nc2ccc3ncnc(Nc4cccc(C(F)(F)F)c4)c3c2)c1,0.443,2,5.5,
COc1cccc(Nc2ncnc3ccc(NC(=S)Nc4cccc(C#N)c4)cc23)c1,0.021,1,453,

SMILES,IC50 (Plasmodium falciparum) [µg/mL],MIC (Plasmodium falciparum) [µg/mL],Ratio CC50/IC50 [1],other results
COc1cccc(Nc2ncnc3ccc(NC(=S)Nc4cccc(Cl)c4)cc23)c1,0.0115,2,1615.3,inhibition in vivo at 100 mg/kg [4]: 28.4%; inhibition in vivo at 100 mg/kg [3]: 46.5%
COc1ccc(Nc2ncnc3ccc(NC(=S)Nc4ccc(Br)cc4)cc23)cc1OC,0.683,2,85.7,
COc1ccc(Nc2ncnc3ccc(NC(=S)Nc4cccc(C#N)c4)cc23)cc1,,> 10,,
COc1ccc(Nc2ncnc3ccc(NC(=S)Nc4ccc(Cl)cc4)cc23)cc1,,> 10,,
S=C(Nc1ccc(Cl)cc1)Nc1ccc2ncnc(Nc3cccc(Cl)c3)c2c1,,10,,
FC(F)(F)c1cccc(Nc2ncnc3ccc(NC(=S)Nc4ccccc4)cc23)c1,0.992,2,69,
COc1ccc(Nc2ncnc3ccc(NC(=S)Nc4ccccc4)cc23)cc1,0.243,2,80.4,
COc1ccc(Nc2ncnc3ccc(NC(=S)Nc4cccc(F)c4)cc23)cc1,0.0532,2,206.4,
COc1ccc(Nc2ncnc3ccc(NC(=S)Nc4ccccc4)cc23)cc1OC,0.303,2,90,
FC(F)(F)c1cccc(Nc2ncnc3ccc(NC(=S)Nc4ccc(Cl)cc4)cc23)c1,,10,,
S=C(Nc1cccc(Cl)c1)Nc1ccc2ncnc(Nc3ccccc3)c2c1,0.813,2,29,
S=C(Nc1ccc(Br)cc1)Nc1ccc2ncnc(Nc3cccc(Cl)c3)c2c1,0.526,2,1,
S=C(Nc1cccc(Cl)c1)Nc1ccc2ncnc(Nc3cccc(Cl)c3)c2c1,0.0088,2,556.3,inhibition in vivo at 100 mg/kg [4]: 16.1%; inhibition in vivo at 100 mg/kg [3]: 77.2%
COc1cccc(Nc2ncnc3ccc(NC(=S)Nc4cccc(F)c4)cc23)c1,0.0267,1,510.7,
COc1cccc(Nc2ncnc3ccc(NC(=S)Nc4cccc5ccccc45)cc23)c1,,10,,
COc1ccc(Nc2ncnc3ccc(NC(=S)Nc4ccc(Br)cc4)cc23)cc1,0.0502,2,114.9,
FC(F)(F)c1cccc(Nc2ncnc3ccc(NC(=S)Nc4cccc5ccccc45)cc23)c1,,10,,
Fc1cccc(NC(=S)Nc2ccc3ncnc(Nc4cccc(Cl)c4)c3c2)c1,,10,,inhibition in vivo at 100 mg/kg [4]: 61.1%; inhibition in vivo at 100 mg/kg [3]: 85.7%
S=C(Nc1ccc2ncnc(Nc3ccccc3)c2c1)Nc1cccc2ccccc12,,2,,
COc1ccc(Nc2ncnc3ccc(NC(=S)Nc4cccc(F)c4)cc23)cc1OC,0.385,2,63.7,
COc1cccc(Nc2ncnc3ccc(NC(=S)Nc4ccccc4)cc23)c1,0.258,2,38.7,
